A short description of data set [1]: Average peak plasma concentration of compound at 10 mg/kg intraduodenal administration in salt depleted dog. The conditions noted are these: plasma.
Data set [2] can be described thus: Average area under curve at 10 mg/kg dose after intraduodenal administration to Ferret. The conditions noted are these: in vivo.
Data set [3] addresses T1, Renin (Homo sapiens, UniProt P00797).
T1 sequence (P00797 whole entry): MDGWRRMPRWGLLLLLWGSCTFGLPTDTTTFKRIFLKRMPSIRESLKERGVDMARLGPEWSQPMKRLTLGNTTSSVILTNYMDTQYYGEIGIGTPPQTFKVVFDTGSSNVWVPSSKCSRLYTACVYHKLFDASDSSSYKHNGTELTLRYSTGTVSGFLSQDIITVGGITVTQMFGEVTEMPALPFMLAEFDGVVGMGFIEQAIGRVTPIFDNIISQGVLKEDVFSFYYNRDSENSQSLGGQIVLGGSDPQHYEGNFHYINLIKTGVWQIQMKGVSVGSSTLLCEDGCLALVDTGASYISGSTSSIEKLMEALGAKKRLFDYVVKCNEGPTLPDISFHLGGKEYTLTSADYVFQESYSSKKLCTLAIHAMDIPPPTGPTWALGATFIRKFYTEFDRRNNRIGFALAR
The data set can be described thus: Tested in vitro for its ability to inhibit the human plasma renin. The format is cell-free. A digest of the protocol:
(§1)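 IC50 against renin in plasma from the named species (dog, ferret, human, rat); single determination in most cases.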

A short description of data set [4]: Oral bioavailability in rat. The conditions noted are these: in vivo, intraduodenal, 10 mg/kg.
Data set [5] in a line: Average peak plasma concentration of compound after 1 mg/kg intravenous administration in salt depleted dog. As to conditions: plasma.
A short description of data set [6]: Average area under curve at 1 mg/kg intravenous administration to salt depleted dog. The conditions noted are these: in vivo.
Data set [7] in a line: Average peak plasma concentration of compound after 10 mg/kg intraduodenal administration to rat. The conditions noted are these: plasma.
Data set [8] in a line: Oral bioavailability in dog (salt depleted). As to conditions: in vivo.
Data set [9] can be described thus: Average peak plasma concentration of compound after 1 mg/kg intravenous administration to rat. The conditions noted are these: plasma.
For data set [10], the target named is Renin (Mustela putorius furo). The data set can be described thus: Tested in vitro for its ability to inhibit the ferret plasma renin.
The subject of data set [11] is Canis familiaris. Kind of data set: Mean arterial pressure response following 10 mg/kg intraduodenal administration to salt depleted dog. As to conditions: in vivo, other.
Data set [12] deals with T2, Renin (Rattus norvegicus, UniProt P08424).
T2 sequence (P08424 whole entry): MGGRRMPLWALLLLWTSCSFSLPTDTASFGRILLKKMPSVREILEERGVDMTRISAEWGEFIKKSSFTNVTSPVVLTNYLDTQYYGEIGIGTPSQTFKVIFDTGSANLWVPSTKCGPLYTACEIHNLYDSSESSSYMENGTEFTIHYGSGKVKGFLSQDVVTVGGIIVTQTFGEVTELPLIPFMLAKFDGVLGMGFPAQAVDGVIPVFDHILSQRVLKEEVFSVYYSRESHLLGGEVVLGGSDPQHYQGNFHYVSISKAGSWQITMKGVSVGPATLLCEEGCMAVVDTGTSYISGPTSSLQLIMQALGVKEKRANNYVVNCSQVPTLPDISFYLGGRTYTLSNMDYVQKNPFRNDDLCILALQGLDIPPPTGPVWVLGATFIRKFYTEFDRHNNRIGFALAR
The data set can be described thus: (§2) Tested in vitro for its ability to inhibit the rat plasma renin. It counts as cell-free. A digest of the protocol:
as §1

Data set [13] in a line: Partition coefficient (logD7.4). As to conditions: octanol/water, pH 7.4.
Data set [14] in a line: Average area under curve for compound at 1 mg/kg dose intravenous administration to Ferret. The conditions noted are these: in vivo.
A short description of data set [15]: Oral bioavailability in ferret. As to conditions: in vivo.
The nature of data set [16]: Partition coefficient (logD6.5). The conditions noted are these: octanol/water, pH 6.5.
The species entered for a further data set is Homo sapiens. The conditions noted are these: Liver, Microsome.
The subject of data set [17] is Canis familiaris. The data set can be described thus: Mean arterial pressure response following 1 mg/kg intravenous administration to salt depleted dog. The conditions noted are these: in vivo.
The nature of data set [18]: Average area under curve for the compound at 10 mg/kg dose after intraduodenal administration to rat. As to conditions: in vivo.
Data set [19] can be described thus: Average peak plasma concentration of compound after 10 mg/kg intraduodenal administration to Ferret. As to conditions: plasma.
Data set [20] is described as follows: Average area under curve at 10 mg/kg intraduodenal administration to salt depleted dog. As to conditions: in vivo.
Data set [21] can be described thus: Average peak plasma concentration of compound after 1 mg/kg intravenous administration to Ferret. The conditions noted are these: plasma.
The nature of data set [22]: Average area under curve for the compound at 1 mg/kg dose after intravenous administration to rat. The conditions noted are these: in vivo.
For data set [23], the target named is Renin (Canis familiaris). The data set can be described thus: Tested in vitro for its ability to inhibit the dog plasma renin.
Data set [24] concerns the target Renin (Canis familiaris). The data set is described as above. The source holds these as a separate data set.
Data set [25] deals with Renin (Mustela putorius furo). The data set can be described thus: Tested in vitro for its ability to inhibit the ferret plasma renin. The source holds these as a separate data set.
Data set [26] addresses T2, Renin. The description is as §2. It counts as functional, cell-free. Summed up: as §1
Data set [27] deals with Renin (Canis familiaris). Kind of data set: Tested in vitro for its ability to inhibit the dog plasma renin. This is another data set of the same source.
The nature of data set [28]: C(compound) was tested for percent […] bioavailability in rat. The format is ADME, organism-based. As to conditions: in vivo, po. Summed up:
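Intraduodenal rather than oral dosing: 10 mg/kg id, plus a 1 mg/kg iv bolus. Plasma drug levels were measured by renin-inhibition bioassay, which counts active metabolites as parent. Level–time data were fitted to a biexponential decay model to give AUC. Bioavailability is the dose-corrected AUCid/AUCiv for each experiment, given as mean ± SD of the mean; n=3 unless noted.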

In data set [29] the target is Renin (Mustela putorius furo). The data set can be described thus: Tested in vitro for its ability to inhibit the ferret plasma renin. The source holds these as a separate data set.

The structures appear in SMILES notation.

In the case of `CCCC[C@H](N[C@@H](Cc1ccccc1)C(=O)N1CCC(OCOC)CC1)C(=O)N[C@@H](CC1CCCCC1)[C@@H](O)C[C@H](C(=O)NCC(C)(C)N1CCOCC1)C(C)C`, the highest concentration (Cmax) in [1] came out at 1600 ng/mL; in [5] it was 7560 ng/mL; in data set [7], 600 ng/mL; in [9], 340 ng/mL; in data set [19], 11500 ng/mL; in [21], 2980 ng/mL. Further, the AUC in data set [2] was 16600 ng·h/mL; in data set [6], 1840 ng·h/mL; in [14] it was 2630 ng·h/mL; in data set [18], 763 ng·h/mL; in data set [20] it was 6970 ng·h/mL; in data set [22], 215 ng·h/mL. Besides, the IC50 at Renin [3] came to 9.1 nM; in [10], 120 nM; at Renin [12], 2100 nM; at Renin (Canis familiaris) [23], 14 nM. Besides, the bioavailability in data set [4] was found to be 35%; in [8], 37%; in data set [15] it was 63%. In addition, the results for the Arterial pressure with Canis familiaris [11] and with Canis familiaris [17] were 8525 % mmHg min and 7589 % mmHg min, respectively. For the same compound, the pH-dependent lipophilicity (logD) in data set [13] and in [16] was greater than 5 each time. The compound also had a Rate (nM min-1 (nM of cytochrome P450)-1) in the data set filed under Homo sapiens of 4.32.

For `CCCC[C@H](N[C@@H](Cc1ccccc1)C(=O)N1CCC(OCOC)CC1)C(=O)N[C@@H](CC1CCCCC1)[C@@H](O)C[C@H](C(=O)NCCC[N+]1([O-])CCOCC1)C(C)C`, the peak concentration (Cmax) is 420 ng/mL in data set [1]; greater than 5530 ng/mL in [5]; 140 ng/mL in data set [7]; 1130 ng/mL in [9]; 1180 ng/mL in data set [19]; 1830 ng/mL in data set [21]. Further, the IC50 against Renin (Canis familiaris) [24] is 19 nM; at Renin [3], 4.3 nM; in data set [25], 420 nM; against Renin [26] it was 6400 nM. Moreover, the area under the curve (AUC) was 1350 ng·h/mL in data set [2]; greater than 732 ng·h/mL in data set [6]; 668 ng·h/mL in data set [14]; 140 ng·h/mL in [18]; 1430 ng·h/mL in data set [20]; 212 ng·h/mL in data set [22]. The bioavailability was 6% in data set [4], less than 19% in data set [8] and 20% in data set [15]. Besides, the values for the Arterial pressure with Canis familiaris [11] and with Canis familiaris [17] were 6881 % mmHg min and 3707 % mmHg min, respectively. The pH-dependent lipophilicity (logD) in [13] and in [16] was 3.6 throughout.

As to `CCCC[C@H](N[C@@H](Cc1ccccc1)C(=O)N1CCC(OCOC)CC1)C(=O)N[C@@H](CC1CCCCC1)[C@@H](O)C[C@H](C(=O)NCCN1CCOCC1)C(C)C`, the Cmax worked out at 1830 ng/mL in data set [1]; 7000 ng/mL in data set [5]; 910 ng/mL in data set [7]; 680 ng/mL in data set [9]; 6500 ng/mL in data set [19]; 2840 ng/mL in [21]. The AUC in data set [2] is 9750 ng·h/mL; in data set [6], 1260 ng·h/mL; in [14], 1870 ng·h/mL; in [18] it was 1220 ng·h/mL; in [20] it was 6530 ng·h/mL; in data set [22], 242 ng·h/mL. Besides, the IC50 at Renin [3] was 3.9 nM; against Renin (Canis familiaris) [27] it was 14 nM; against Renin [12], 3800 nM; in [29] it was 170 nM. The bioavailability turned out to be 52% in data set [8], 51% in [15] and 50% in data set [28]. The Arterial pressure worked out at 6449 % mmHg min with Canis familiaris [11] and 2849 % mmHg min in the data set on Canis familiaris [17]. Also, the pH-dependent lipophilicity (logD) in [13] and in data set [16] was greater than 5 each time. In the data set listed under Homo sapiens, this compound showed a Rate (nM min-1 (nM of cytochrome P450)-1) of 3.71.

In general, Cmax refers to the maximum level reached in the sampled fluid or tissue. Usually AUC stands for concentration integrated over time. In general, IC50 refers to the point on the concentration scale where inhibition reaches its midpoint. What is called bioavailability is dose-corrected exposure relative to a reference, in per cent. By logD is commonly meant the decadic logarithm of the distribution of all forms, ionised or not, between an organic phase and buffer at a given pH.

The record behind these values is ChEMBL document CHEMBL1127457, “Nonpeptide renin inhibitors with good intraduodenal bioavailability and efficacy in dog” (J Med Chem, 1994).
